For orientation: IC50 means the concentration at which inhibition is half-maximal. Low readings indicate greater potency, high ones weaker potency.

These results are taken from ChEMBL document CHEMBL1126310, “Affinity probes for the avermectin binding proteins” (J Med Chem, 1992).

Common to all, as to format: functional
One assay deals with Artemia salina. Briefly: Compound was evaluated for the biological activity by (Artemia salina) brine shrimp immobilization assay. In outline: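 Compounds dissolved at 1 mg/mL in acetonitrile, tested in duplicate as 2-fold serial dilutions in acetonitrile across a row. Brine shrimp added in 0.20 mL brine per well. Immobilization scored by microscope after 6 h at room temperature; IC100 reported.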

The test system of assay [1] is Caenorhabditis elegans. Briefly: Compound was evaluated for the binding affinity for Caenorhabditis elegans avermectin using Caenorhabditis elegans membrane homogenates using [3H]IVM as radioligand. In outline: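 C. elegans worms washed with 50 mM HEPES pH 7.4, homogenized; 1000g supernatant spun at 28 000g, pellet resuspended to about 12.5 μg protein/mL. Membranes (1.0 mL) incubated with [3H]-IVM (22,23-ditritioivermectin) at 22 °C for 45 min with and without analogs. Filtration over GF/B filters, rinse with cold HEPES containing 0.25% Triton X-100, scintillation counting; IC50 reported.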

Assay [2] relates to Caenorhabditis elegans. Briefly: Compound was evaluated for the biological activity by Caenorhabditis elegans motility assay. In outline: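 About 100 worms per tube, rinsed and resuspended in Krebs bicarbonate buffer pH 7.4. Compounds in DMSO, final 1% DMSO in 500 μL. After 16 h at 22 °C, motility scored by microscope; percentage of immotile worms determined at several concentrations per compound.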

Converted amounts (≈) assume the structure as drawn.

`CCC(C)[C@H]1O[C@]2(CC[C@@H]1C)C[C@@H]1C[C@@H](C/C=C(\C)C(OCOCCN3CC3)[C@@H](C)/C=C/C=C3\COC4[C@H](O)C(C)=C[C@@H](C(=O)O1)[C@]34O)O2` (stereo partly specified) came in with an IC100 in the assay on Artemia salina of 3470 ng/mL. Moreover, in the assay with Caenorhabditis elegans [1] (Caenorhabditis elegans, 45 min), the IC50 was 5 nM. Besides, the EC50 in the assay on Caenorhabditis elegans [2] (read-out: ED50 (the source's name)) stood at 0.048 µg/mL (≈ 0.07 µM).

Consider IVERMECTIN [listing 1 of 2 here], for which the IC50 at Caenorhabditis elegans [1] was 0.1 nM.

In the assay on Artemia salina, IVERMECTIN [listing 2 of 2 here] returned an IC100 of 430 ng/mL. In the assay on Caenorhabditis elegans [2], this molecule showed an ED50 of 0.007 µg/mL.
